From the EternaBench riboswitch data

Tested on: MS2 coat protein
Experiment: apparent Kd, MS2 coat protein; higher = weaker binding; RNA-MaP array; FMN 200 µM where present
How it was run: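 The apparent Kd is the median of filtered binding-curve fits, one per cluster, to green signal normalised to red-channel RNA signal and control-cluster median Fmax. The clusters were on Illumina sequencing chips, and stalled E. coli RNA polymerase had transcribed the designs on them. Titration used SNAP-549-labelled MS2 coat protein from 0.7 or 1.5 nM, doubling to 3 µM, without and then with constant ligand, in 100 mM Tris-HCl pH 7.5, 80 mM KCl, 4 mM MgCl2, BSA, DTT, yeast tRNA and Tween-20.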

[1] = designed as: ON switch for flavin mononucleotide, no ligand
[2] = ligand present: flavin mononucleotide, designed as: ON switch for flavin mononucleotide
[3] = designed as: OFF switch for flavin mononucleotide, no ligand
[4] = ligand present: flavin mononucleotide, designed as: OFF switch for flavin mononucleotide

AGAUAGAUAGCGAUAUGAUCGAGAGAUCAUGUCGCUAAAUUUAGAAGGACAUGAGGAUCACCCAUGUAGGAUAUGGGUAUAGAA
apparent Kd [1]: 0.404 µM | apparent Kd [2]: 0.149 µM

CGUAACUGCAUAGGAUAUUGAUACAUGAGGAUCACCCAUGUUUUUCGGAUUUGUAAUAUACUAAGCAAGAAGGAUGGAGUUACG
apparent Kd [1]: 0.00804 µM | apparent Kd [2]: 0.00566 µM

GUUGAUGGAGGAUAUACUGCAGUGAUUGGCAAGAAUCCAGCACAUGAGGAUCACCCAUGUAGAAGGCCAUAACA
apparent Kd [3]: 0.0258 µM | apparent Kd [4]: 0.0635 µM

CUGUACUGAGGAUAUACAUGAGGAUCACCCAUGUGUUCGAUACUAGUGAGGUCGAUUAGUAGAAGGCAGUACAG
apparent Kd [3]: 0.023 µM | apparent Kd [4]: 0.242 µM

UGAUCGAGAGAUCUUAGAUUCUGGUAGGAUAUACAUAAUGUAAUAUAGACAUGAGGAUCACCCAUGUAGAAGGACUAGAGUCUA
apparent Kd [3]: 0.00849 µM | apparent Kd [4]: 0.0243 µM

GUGCUAUGAGGAUAUACGUUGGUGGGCAUCUGUGUGCUCCUACAUGAGGAUCACCCAUGUAGAAGGCAUGUCAC
apparent Kd [3]: 0.0124 µM | apparent Kd [4]: 0.0219 µM

UUUAAUAUUAUAGGAUAUGGAUACGAUACGUAUCCAGAAGGGUGAUUAAACUAUAAUCUAUACAUGAGGAUCACCCAUGUUUAU
apparent Kd [1]: 0.212 µM | apparent Kd [2]: 0.0447 µM

AUUUUGUCAGGAUAUGAGUAGUAGGAUGAGAGUGCUACUACUUAGAAGGGACAUGAGGAUCACCCAUGUCUUCC
apparent Kd [3]: 0.0142 µM | apparent Kd [4]: 0.0167 µM

GAGGACUGUAAAUAAGUAGAAAUACAUGAGGAUCACCCAUGUAAGGAUAUCGUCAGGAAUACUGACGAGAAGGUACAUCAGUCC
apparent Kd [3]: 0.0145 µM | apparent Kd [4]: 0.0181 µM

ACUGUCCGAGAGAAGGGAACAUGAGGAUCACCCAUGUUACCUCACCUGGUGACGGAACUCCAAGUUCAGGAUAUCUCGGGCGGC
apparent Kd [3]: 0.00514 µM | apparent Kd [4]: 0.00759 µM

CGAGUACAUGAGGAUCACCCAUGUUAUGAAUUGUCAGGAUAUGGAUAUUGUUGACAUGCGCCAGAAGGGACUUCUG
apparent Kd [1]: 0.0275 µM | apparent Kd [2]: 0.0203 µM

CCCAAGUCAGGAUAUGGAACACAGAGACAUCUCUGUGCCCACCAGAAGGGACAUGAGGAUCACCCAUGUGAUGA
apparent Kd [3]: 0.0644 µM | apparent Kd [4]: 0.296 µM

AUACUCAUGUAAGGAUAUGCAGCCGAAACGGCUGCAGAAGGUACUAUAAUACAUGAGGAUCACCCAUGUCAAAAUAAAAUAGUC
apparent Kd [1]: 0.0635 µM | apparent Kd [2]: 0.0229 µM

AACCUAUUACAGAAGGCCAGCUACAUGAGGAUCACCCAUGUCGAGUCAUGGAGGAUAUGUAGUAAUUUACUCGCGGAUGAGUAA
apparent Kd [1]: 0.0238 µM | apparent Kd [2]: 0.00535 µM

UGUCGUGUUCGAGGAUAUGAAACUAGGCCGGGCACUGUACACCCGCCUGUCUCAGAAGGCGGACAUGAGGAUCACCCAUGUAAA
apparent Kd [3]: 0.294 µM | apparent Kd [4]: 0.0221 µM

UGGUACUAGGGAGGAUAUGGGAAGAUACAUGAGGAUCACCCAUGUUUAAGAAUGCCGGGAGGCAACUAGAAGGCCCUAGUACCU
apparent Kd [1]: 0.478 µM | apparent Kd [2]: 0.0212 µM

CGUAUUAUUCAGAAGGCACUUCUCAUGUUACAUGAGGAUCACCCAUGUUUGUGAGGAUAUGAAUAUAGUUGUUGGUGUAUUAUA
apparent Kd [3]: 0.00725 µM | apparent Kd [4]: 0.00859 µM

CUUUUGUGAGGAUAUUAGUAGUAAAUGAAUAAAAUUAUUACUGAGAAGGUACAUGAGGAUCACCCAUGUUCCUC
apparent Kd [3]: 0.0168 µM | apparent Kd [4]: 0.0246 µM

UCAGUAGAGUCAGGAUAUACGAAAGGCGAUCCAUACAUGAGGAUCACCCAUGUAGAAGGGACUCUACUGUAAGUCGGAAACGAC
apparent Kd [3]: 0.309 µM | apparent Kd [4]: 0.0219 µM

CUACAUGAGGAUCACCCAUGUGCACACCGGAUCGGCGUGCGCAGAAGGGCCAUGGAGAAAGCCAGGCAGGAUAUGCAAAGGGCU
apparent Kd [1]: 0.396 µM | apparent Kd [2]: 0.189 µM

UGAUAGGACAGAGGAUAUACCGAUAGGAUCUACUAUCGAAGAAUCCUUACAUGAGGAUCACCCAUGUAGAAGGCUGUCCUAUCU
apparent Kd [3]: 0.0204 µM | apparent Kd [4]: 0.0296 µM

GUCAGCUCGUGAGGAUAUACAACACUGCUUCGGCAGUGUAUUAAGAUCACAUGAGGAUCACCCAUGUAGAAGGCACGAGCUAAU
apparent Kd [3]: 0.0159 µM | apparent Kd [4]: 0.267 µM

AAUAAACAUGAGGAUCACCCAUGUAAAUGGGCGAUAGGAUAUGCGAAAAUAAAGAAAGAAGCAGAAGGAUCGAAGA
apparent Kd [1]: 0.846 µM | apparent Kd [2]: 0.509 µM

AAAGCUUCCGCCACAUGAGGAUCACCCAUGUCGUAACCGGGACAGGAUAUCCUCGAUGUAUUUGCGGAGAAGGGUCGCAGGUUA
apparent Kd [1]: 0.0771 µM | apparent Kd [2]: 0.147 µM

UGUCGGAGCAGAGGAUAUUACAUGAGGAUCACCCAUGUAUAAAAUGGAAGCUGGAAACAGCAAUGUAAGAAGGCUGCUCCGACA
apparent Kd [3]: 0.0612 µM | apparent Kd [4]: 0.288 µM

GGAGCACACAUUAACAUGAGGAUCACCCAUGUCAAUAGACAUGAGGAUAUGGAUCCGAAAAGGAUCCAGAAGGCAUGGUGCUCC
apparent Kd [1]: 0.13 µM | apparent Kd [2]: 0.01 µM

CCACGGUAUGUAGGAUAUGCAUAGCAUUGCUAUGCAGAAGGACAUGAGGAUCACCCAUGUAUGUAUUCCAUACUAAUCCCGUGC
apparent Kd [3]: 0.00642 µM | apparent Kd [4]: 0.00637 µM

GUAUCUCACUGAGGAUAUUUACGAUUAGUGUAGACAUGAGGAUCACCCAUGUGGCGUUAGUCACGGGAGAAGGCAGUGCGAUAC
apparent Kd [1]: 0.114 µM | apparent Kd [2]: 0.02 µM

AAUUAACAUGAGGAUCACCCAUGUGAGGAUAUGGUAUUAUUUGGACAGUUAUGAUAUACCAGAAGGCACAUAUA
apparent Kd [3]: 0.0634 µM | apparent Kd [4]: 0.108 µM

GACUGAUUGUAGAAGGUACUUAAUACUCAUGUAACAUGAGGAUCACCCAUGUAUCAACAAUAUUGUAAGGAUAUACAUAUCUCA
apparent Kd [1]: 0.231 µM | apparent Kd [2]: 0.103 µM

ACAUGAUCAGGAUAUACAUGAGGAUCACCCAUGUAAAUCAAAAAAAAACUUUCUUUAUGUAGAAGGGAUCUUGU
apparent Kd [3]: 0.0144 µM | apparent Kd [4]: 0.0155 µM

AGUAAGAUGCAGAAGGUGUUAGCUAGAGCUACGACAUGAGGAUCACCCAUGUACAAAAGCCCGUACAAGGAUAUGCAUCUUACA
apparent Kd [1]: 0.00446 µM | apparent Kd [2]: 0.00421 µM

AACAGUACAGGAUAUACAUGAGGAUCACCCAUGUGAGCGUUAAGUGCCGUAGCACAAAGUAGAAGGGUACUGGA
apparent Kd [3]: 0.0299 µM | apparent Kd [4]: 0.0925 µM

GGAGGGCCUCGAGGAUAUCGCUGCGGUCGUCUGACAUGAGGAUCACCCAUGUGAGAAGGCGAGGCUACUGACUAUGCCCGUUAU
apparent Kd [3]: 0.0279 µM | apparent Kd [4]: 0.275 µM

AUUUCAGUCAGAGGAUAUUGUUUAUCUCUAUUGCAAGAAGGCUGAUCUUACUACCCACUUAUGAAACAUGAGGAUCACCCAUGU
apparent Kd [1]: 0.0208 µM | apparent Kd [2]: 0.0168 µM

ACGGUCUUGUCAGGAUAUACAUGAGGAUCACCCAUGUAAUGCGGGUAGGAUAACAAGUCACUUAGGUAGAAGGGACAAGGGACU
apparent Kd [3]: 0.0221 µM | apparent Kd [4]: 0.0546 µM

GAAAAACAUGAGGAUCACCCAUGUGAGAAUAUGGGAGGAUAUACGAGGACGAGAGUCAAGGUAGAAGGCCUAAAAG
apparent Kd [1]: 0.0963 µM | apparent Kd [2]: 0.0152 µM

AAGAAACAUGAGGAUCACCCAUGUGAGGAUAUGUAAAAUAAAAUAAAAUAAAUAAUAAACAGAAGGCACAAAGG
apparent Kd [3]: 0.068 µM | apparent Kd [4]: 0.0765 µM

GGUAAGAAGUGCGUGAGCUACUUGAGAAGGCGACAUGAGGAUCACCCAUGUCUGUUCCUCAAGUUCGAGGAUAUCAGGUAGUUG
apparent Kd [3]: 0.00742 µM | apparent Kd [4]: 0.00906 µM

UAAGUCUAAUGAGGAUAUCGUAAUGAAACAUUAUGAGAAGGCAUACAAUCAUGAGGACAUGAGGAUCACCCAUGUUGUGACCAU
apparent Kd [1]: 0.0336 µM | apparent Kd [2]: 0.0162 µM

AGCUGGUGACAGCAUCGAGCUAAACAUGAGGAUCACCCAUGUAGAAGGCUGUACGGUUACCGUACAGAGGAUAUACAUAGCUCG
apparent Kd [3]: 0.00611 µM | apparent Kd [4]: 0.0063 µM

AGAUAACAUGUAGGAUAUCGAGGCCUGAGGCCUCGAGAAGGACAUGAGGAUCACCCAUGUAGUUGUACCAUGGAAUCACGCACU
apparent Kd [3]: 0.34 µM | apparent Kd [4]: 0.645 µM

GGUGCGUAUGUGAGGAUAUGCUGGUCCUUGGAUCUGCAGAAGGCACAUGAGGAUCACCCAUGUGGUGUCGUACC
apparent Kd [3]: 0.356 µM | apparent Kd [4]: 0.0285 µM

UCAUUAUAAAUCCAUCAUAACUACAUGAGGAUCACCCAUGUGCAGGAUAUCGAUUAUUUUACUAACGAGAAGGGCAAAUACAGA
apparent Kd [3]: 0.0375 µM | apparent Kd [4]: 0.0724 µM

GGCGAACAGGCUAACAUGAGGAUCACCCAUGUGGACUCAUGGUAGGAUAUCGGGAAGGAGGAAACCGAGAAGGGCCGGUGAGCC
apparent Kd [1]: 0.061 µM | apparent Kd [2]: 0.0341 µM

GUUAAACAUGAGGAUCACCCAUGUAAGGAUAUGCUGCGGUCGCGCUGACGUGACUGCAGCAGAAGGUACAAAUG
apparent Kd [3]: 0.105 µM | apparent Kd [4]: 0.0669 µM

AAGGUGUUAGGAUAUCGUAGUUUGUGGCAGACGGGAUUUUGCGAGAAGGAACAUGAGGAUCACCCAUGUCGGAU
apparent Kd [3]: 0.0284 µM | apparent Kd [4]: 0.0282 µM

AAUCUGUCGGUAGGAUAUCAGUUUGGAGAGCCGACAUGAGGAUCACCCAUGUACAGAAUCAAGGGUGAGAAGGACCGGGUAGUU
apparent Kd [1]: 0.0907 µM | apparent Kd [2]: 0.0786 µM

GCGAUUUAGUAGAAGGUACGAUAUAUAUCAUUGUAAGGAUAUACUUACAUGAGGAUCACCCAUGUUAAGGGUUAUAAUAAUCGC
apparent Kd [1]: 0.195 µM | apparent Kd [2]: 0.134 µM

ACAUGAGGAUCACCCAUGUAUUCAUAGGAUAUACAACAUGAGUUUCAUUCAUGUAAACAUGUAUUGUAGAAGGAUGUUACAUGU
apparent Kd [3]: 0.0136 µM | apparent Kd [4]: 0.015 µM

GGCUACGUUUCGUAGCAGUGUCAUCGAGAAGGCCCUGACAUGAGGAUCACCCAUGUUGUUACAUGGGAGGAUAUCGAUGAUACC
apparent Kd [1]: 0.0121 µM | apparent Kd [2]: 0.00527 µM

AACAGCUCGUCAGGAUAUAUUAUCUUUUAAUGUAUUAAUGUACAUGAGGAUCACCCAUGUUGUUUGUAGAAGGGACGAGCUGAA
apparent Kd [3]: 0.00888 µM | apparent Kd [4]: 0.00934 µM

AUAAAUAUAGCGAUAUGAUCGAGAGAUCAUGUCGCUAAUGUUAGAAGGACAUGAGGAUCACCCAUGUAGGAUAUGGGAGUAUGA
apparent Kd [1]: 0.197 µM | apparent Kd [2]: 0.086 µM

GCUUGUAGAGGAUAUACAAGGGCCUUAGCGGAAAACUCCGCACAUGAGGAUCACCCAUGUAGAAGGCUACCACC
apparent Kd [3]: 0.0161 µM | apparent Kd [4]: 0.0979 µM

CCGAGAAGGACAGGAUAUGGACAUGAGGAUCACCCAUGUACAUGGGAAUAUAUACUGAAUUUUUACUAGAAGGGUUACAUAAAU
apparent Kd [3]: 0.0193 µM | apparent Kd [4]: 0.0149 µM
